A short description of data set [1]: Cytotoxicity against MDCK cells assessed as alteration in cell morphology by MTS assay. Type of data set: cell-based, Canis lupus familiaris. Particulars: dog. The procedure, abridged:
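Uninfected host cells were exposed to compound and examined under the microscope. MCC was the minimal compound concentration causing a microscopically detectable change in normal cell morphology.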

A short description of data set [2]: Cytotoxicity against MDCK cells assessed as decrease in cell viability by MTS assay. Type of data set: cell-based, Canis lupus familiaris. The conditions noted are these: dog. The procedure, abridged:
(§1)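 Uninfected host cells were exposed to compound. CC50 was taken as the concentration giving a 50% fall in cell viability, measured by a colorimetric formazan-based MTS assay.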
Background: Tetrazolium dyes change colour on reduction, which living cells bring about.

For data set [3], the system named is Human alphaherpesvirus 1. As to the kind of experiment: Antiviral activity against HSV1 virus infected in HEL cells assessed as inhibition of virus-induced cytopathic effect at 100 uM by MTS assay. The class given is functional, organism-based. (In general: Cytopathic effects are the visible damage that an infection or toxin causes in cultured cells.)
Data set [4] concerns Human alphaherpesvirus 2. Nature of the data set: Antiviral activity against HSV2 virus infected in HEL cells assessed as inhibition of virus-induced cytopathic effect at 100 uM by MTS assay. Type of data set: functional, organism-based.
Data set [5] deals with Felid alphaherpesvirus 1. Nature of the data set: Antiviral activity against feline herpes virus infected in CRFK cells assessed as inhibition of virus-induced cytopathic effect at 100 uM by MTS assay. Type of data set: functional, organism-based.
The test system of data set [6] is Feline coronavirus. As to the kind of experiment: Antiviral activity against feline coronavirus infected in CRFK cells assessed as inhibition of virus-induced cytopathic effect at 100 uM by MTS assay. Type of data set: functional, organism-based.
In data set [7] the test system is Mammalian orthoreovirus 1. Nature of the data set: Antiviral activity against Reovirus1 infected in Vero cells assessed as inhibition of virus-induced cytopathic effect at 100 uM by MTS assay. Type of data set: functional, organism-based. An outline of the steps: (§2)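 Vero cell monolayers were infected with the virus in cell-based CPE assays. EC50 is the concentration giving 50% inhibition of virus-induced cytopathic effect, scored visually or by MTS formazan colorimetric cell-viability read-out. The highest concentration tested was 100 μM for most compounds and lower for a few.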

For data set [8], the system named is Coxsackievirus B4. Nature of the data set: Antiviral activity against Coxsackievirus B4 infected in HeLa cells assessed as inhibition of virus-induced cytopathic effect at 100 uM by MTS assay. The class given is functional, organism-based. The procedure, abridged: (§3)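 HeLa cells were infected with the virus, and compounds were tested up to 100 μM. EC50 is the concentration that halves virus-induced cytopathic effect, read by visual CPE scoring or by MTS formazan colorimetric viability measurement.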

The test system of data set [9] is HeLa. As to the kind of experiment: Cytotoxicity against human HeLa cells assessed as decrease in cell viability upto 100 uM by MTS assay. The class given is functional, cell-based. An outline of the steps: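 Uninfected HeLa host cells were tested up to 100 μM. CC50 is the concentration causing a 50% drop in cell viability by colorimetric formazan-based MTS assay. Alternatively, MCC is the minimal concentration giving microscopically detectable alteration of normal cell morphology.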

Data set [10] has as its system HEL. Nature of the data set: Cytotoxicity against HEL cells assessed as decrease in cell viability upto 100 uM by MTS assay. The class given is cell-based. Particulars: human.
Data set [11] has as its system Respiratory syncytial virus. Nature of the data set: Antiviral activity against respiratory syncytial virus infected in HeLa cells assessed as inhibition of virus-induced cytopathic effect at 100 uM by MTS assay. The class given is functional, organism-based. The procedure, abridged:
as §3

Data set [12] concerns Punta Toro virus. Nature of the data set: Antiviral activity against Punta Toro virus infected in Vero cells assessed as inhibition of virus-induced cytopathic effect at 100 uM by MTS assay. Type of data set: functional, organism-based. The procedure, abridged:
as §2

Data set [13] deals with Human respirovirus 3. Nature of the data set: Antiviral activity against Parainfluenza 3 virus infected in Vero cells assessed as inhibition of virus-induced cytopathic effect at 100 uM by MTS assay. The class given is functional, organism-based. An outline of the steps: as §2
Data set [14] relates to Sindbis virus. As to the kind of experiment: Antiviral activity against Sindbis virus infected in Vero cells assessed as inhibition of virus-induced cytopathic effect at 100 uM by MTS assay. Type of data set: functional, organism-based. The procedure, abridged: as §2
Data set [15] relates to Coxsackievirus B4. Nature of the data set: Antiviral activity against Coxsackievirus B4 infected in Vero cells assessed as inhibition of virus-induced cytopathic effect at 100 uM by MTS assay. The class given is functional, organism-based. The procedure, abridged:
as §2

Data set [16] has as its system MDCK. As to the kind of experiment: Cytotoxicity against MDCK cells assessed as decrease in cell viability upto 100 uM by MTS assay. Particulars: dog. The class given is cell-based, Canis lupus familiaris.
The nature of data set [17]: Cytotoxicity against CRFK cells assessed as decrease in cell viability by MTS assay. Type of data set: cell-based, Felis catus. Particulars: cat. An outline of the steps:
as §1

Data set [18] in a line: Cytotoxicity against CRFK cells assessed as decrease in cell viability upto 100 uM by MTS assay. Type of data set: cell-based, Felis catus. Particulars: cat.

The source made the active and inactive calls. The rule behind the calls is not given here. Some results are limits rather than exact numbers.

Regarding `CCOC(=O)C1=C[C@@H](OC(CC)CC)[C@H](NC(C)=O)[C@@H](N)C1` [OSELTAMIVIR], in data set [1], the MCC is greater than 100 µM. Also, in data set [2], the cytotoxic concentration (CC50) was greater than 100 µM.

As for `CC(C)(C)C(=O)OCCN(Cn1ccc(=O)[nH]c1=O)S(=O)(=O)c1ccc([N+](=O)[O-])cc1`, the result in [3], in data set [4], in data set [5], in data set [6], in [7] and in data set [8] was inactive. Further, the outcome in [9], in data set [11], in [12], in [13], in data set [14] and in [15] was inactive. Further, the Activity entry in data set [10] and in [16] was “Not Active” in each case. Also, in data set [17], the CC50 was 49 µM.

With `CC(N)C12CC3CC(CC(C3)C1)C2` (stereo unspecified) [RIMANTADINE], in data set [1], the MCC is greater than 100 µM. Also, the cytotoxic concentration (CC50) in data set [2] was greater than 100 µM.

With `Cc1cn(CN(CCOC(=O)C(C)(C)C)S(=O)(=O)c2ccc([N+](=O)[O-])cc2)c(=O)[nH]c1=O`, the result in data set [3], in [4], in data set [5], in data set [6], in data set [7] and in data set [8] was inactive. Also, the result in [9], in [11], in data set [12], in data set [13], in [14] and in data set [15] was inactive. The Activity result in data set [10] and in data set [16] was “Not Active” throughout. Moreover, in data set [17], the CC50 worked out at 53 µM.

Take `CC(C)(C)C(=O)OCCN(Cn1cc(F)c(=O)[nH]c1=O)S(=O)(=O)c1cccc(N)c1`: the result in [3], in data set [4], in data set [5], in [6], in [7] and in data set [8] was inactive. The result in [9], in data set [11], in data set [12], in data set [13], in data set [14] and in data set [15] was inactive. For the same compound, the Activity result in data set [18], in data set [10] and in data set [16] was “Not Active” throughout.

For `CC(C)(C)C(=O)OCCN(Cn1ccc(=O)[nH]c1=O)S(=O)(=O)c1ccccc1[N+](=O)[O-]`, the result in data set [3], in data set [4], in [5], in data set [6], in data set [7] and in data set [8] was inactive. For the same compound, the result in data set [9], in [11], in data set [12], in data set [13], in data set [14] and in [15] was inactive. In addition, the Activity entry in data set [18], in data set [10] and in data set [16] was “Not Active” throughout.

In the case of `NC12CC3CC(CC(C3)C1)C2` [AMANTADINE], in data set [1], the MCC is greater than 100 µM. The cytotoxic concentration (CC50) in [2] is greater than 100 µM.

Consider `CC(C)(C)C(=O)OCCN(Cn1cc(F)c(=O)[nH]c1=O)S(=O)(=O)c1ccc(N)cc1`, for which the result in data set [3], in data set [4], in [5], in [6], in data set [7] and in data set [8] was inactive. The result in data set [9], in [11], in [12], in data set [13], in [14] and in data set [15] was inactive. For the same compound, the Activity result in data set [18], in data set [10] and in [16] was “Not Active” each time.

With `CC(C)(C)C(=O)OCCN(Cn1cc(F)c(=O)[nH]c1=O)S(=O)(=O)c1ccccc1N`, the result in data set [3], in [4], in [5], in [6], in [7] and in [8] was inactive. Further, the outcome in [9], in data set [11], in [12], in data set [13], in [14] and in data set [15] was inactive. For the same compound, the Activity result in data set [18], in data set [10] and in [16] was “Not Active” each time.

On to `CC(C)(C)C(=O)OCCN(Cn1ccc(=O)[nH]c1=O)S(=O)(=O)c1cccc([N+](=O)[O-])c1`, for which the result in [3], in data set [4], in [5], in [6], in data set [7] and in data set [8] was inactive. Besides, the outcome in data set [9], in [11], in data set [12], in data set [13], in [14] and in data set [15] was inactive. In addition, the Activity entry in [18], in data set [10] and in data set [16] was “Not Active” in each case.

For the compound `CC(=O)Nc1ccc(S(=O)(=O)N(CCO)Cn2cc(C)c(=O)[nH]c2=O)cc1`, the outcome in [3], in data set [4], in data set [5], in data set [6], in data set [7] and in [8] was inactive. Further, the result in [9], in [11], in [12], in [13], in [14] and in data set [15] was inactive. Also, the Activity entry in data set [18], in [10] and in [16] was “Not Active” throughout.

As to `CC(C)(C)C(=O)OCCN(Cn1ccc(=O)[nH]c1=O)S(=O)(=O)c1ccc(N)cc1`, the outcome in data set [3], in data set [4], in [5], in [6], in data set [7] and in data set [8] was inactive. The result in data set [9], in data set [11], in [12], in [13], in [14] and in data set [15] was inactive. Also, the Activity result in [18], in data set [10] and in data set [16] was “Not Active” each time.

Broadly, the CC50 is the concentration that lowers cell viability or growth by half.
